ChEMBL document CHEMBL1132280, “Discovery of potent and selective SH2 inhibitors of the tyrosine kinase ZAP-70” (J Med Chem, 1999)

Assays:
Parameters in all cases: species or system Escherichia coli
[1] = target: T1, Tyrosine-protein kinase ZAP-70 (Homo sapiens, UniProt P43403); assay: Binding affinity against SH2 domain of Zeta-chain (TCR) associated protein kinase 70 kDa
T1 sequence (P43403 whole entry): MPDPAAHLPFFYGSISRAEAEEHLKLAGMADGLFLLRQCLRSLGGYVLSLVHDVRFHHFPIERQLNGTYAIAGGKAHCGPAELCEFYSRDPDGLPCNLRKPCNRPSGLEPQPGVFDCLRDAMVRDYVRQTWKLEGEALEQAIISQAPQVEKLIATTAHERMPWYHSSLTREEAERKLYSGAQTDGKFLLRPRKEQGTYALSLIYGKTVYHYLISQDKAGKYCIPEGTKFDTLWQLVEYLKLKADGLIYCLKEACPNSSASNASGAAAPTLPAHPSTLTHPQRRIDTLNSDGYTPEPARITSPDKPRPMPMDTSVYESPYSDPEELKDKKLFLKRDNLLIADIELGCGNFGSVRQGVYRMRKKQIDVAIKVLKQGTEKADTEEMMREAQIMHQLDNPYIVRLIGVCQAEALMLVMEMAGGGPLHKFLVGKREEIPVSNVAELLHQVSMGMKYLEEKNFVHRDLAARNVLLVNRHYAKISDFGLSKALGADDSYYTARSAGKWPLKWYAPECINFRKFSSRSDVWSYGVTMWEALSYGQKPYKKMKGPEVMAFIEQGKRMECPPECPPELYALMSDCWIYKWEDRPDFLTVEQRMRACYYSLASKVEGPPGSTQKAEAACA

[2] = target: Proto-oncogene tyrosine-protein kinase Src (Homo sapiens, UniProt P12931); assay: Binding affinity against Src SH2 domain
[3] = target: Tyrosine-protein kinase SYK (Homo sapiens, UniProt P43405); assay: Binding affinity against Syk protein tyrosine kinase SH2 domain
[4] = target: Growth factor receptor-bound protein 2 (Homo sapiens, UniProt P62993); assay: Binding affinity against Growth factor receptor bound protein 2
Summary of the method: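 Fluorescence polarization competition assay using human Grb2 SH2 (residues 55–152), expressed in E. coli BL21(DE3) and purified on phosphotyrosine-agarose. Compounds were serially diluted 1:2 across 1000–0.04 μM in 20 mM phosphate pH 7.4 with 100 mM NaCl, 10 mM DTT, 4% DMSO, 1 mM EDTA and 0.1% bovine γ-globulin. They were added to 1.25 µM protein premixed with 20 nM fluorescein-labelled peptide (ex 485/em 530 nm). IC50 was taken from percent tracer bound relative to vehicle, as the mean of ≥3 experiments.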

Chain of Proto-oncogene tyrosine-protein kinase Src (P12931 2-536 limits assumed): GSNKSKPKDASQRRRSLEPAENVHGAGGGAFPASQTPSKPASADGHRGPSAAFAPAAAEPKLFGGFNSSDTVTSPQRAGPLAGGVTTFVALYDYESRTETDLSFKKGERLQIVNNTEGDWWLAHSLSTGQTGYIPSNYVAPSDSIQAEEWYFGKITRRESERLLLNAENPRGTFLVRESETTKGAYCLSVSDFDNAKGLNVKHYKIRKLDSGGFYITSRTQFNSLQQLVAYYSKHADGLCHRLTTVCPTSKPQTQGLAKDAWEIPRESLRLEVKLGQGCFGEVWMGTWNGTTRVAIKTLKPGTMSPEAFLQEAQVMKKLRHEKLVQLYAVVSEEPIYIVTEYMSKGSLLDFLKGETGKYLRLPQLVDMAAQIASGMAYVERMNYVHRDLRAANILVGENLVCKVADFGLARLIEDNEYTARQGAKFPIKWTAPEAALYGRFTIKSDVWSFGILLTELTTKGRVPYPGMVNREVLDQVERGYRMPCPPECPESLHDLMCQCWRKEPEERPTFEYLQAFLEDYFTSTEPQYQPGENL

IC50 [1] [µM] | IC50 [2] [µM] | IC50 [3] [µM] | IC50 [4] [µM] | SMILES
– | 132 | > 500 | – | CC(=O)N[C@@H](Cc1ccc(OP(=O)(O)O)cc1)C(=O)N[C@@H](CO)c1nc(Cc2ccc(F)cc2)no1
– | 96 | > 500 | – | CC(=O)N[C@@H](Cc1ccc(OP(=O)(O)O)cc1)C(=O)N[C@@H](CCC(N)=O)c1nc(Cc2ccc(C(C)C)cc2)no1
– | 292 | > 500 | – | CC(=O)N[C@@H](Cc1ccc(OP(=O)(O)O)cc1)C(=O)N[C@@H](CCC(N)=O)c1nc(Cc2ccc(C)cc2)no1
– | 98 | > 500 | – | CC[C@H](NC(=O)[C@H](Cc1ccc(OP(=O)(O)O)cc1)NC(C)=O)c1nc(Cc2ccc(C(F)(F)F)cc2)no1
– | 75 | > 500 | > 500 | CC(=O)N[C@@H](Cc1ccc(OP(=O)(O)O)cc1)C(=O)N[C@@H](CO)c1nc(Cc2ccc(Cl)c(Cl)c2)no1
– | 149 | > 500 | – | CC(=O)N[C@@H](Cc1ccc(OP(=O)(O)O)cc1)C(=O)N[C@@H](CO)c1nc(Cc2ccc(Cl)cc2)no1
– | 32 | > 500 | – | CC(=O)N[C@@H](Cc1ccc(OP(=O)(O)O)cc1)C(=O)N[C@@H](CO)c1nc(Cc2ccc(Br)cc2)no1
– | 31 | > 500 | – | CC(=O)N[C@@H](Cc1ccc(OP(=O)(O)O)cc1)C(=O)N[C@@H](C)c1nc(Cc2ccc(Br)cc2)no1
– | 205 | > 500 | – | CC(=O)N[C@@H](Cc1ccc(OP(=O)(O)O)cc1)C(=O)N[C@@H](CCC(N)=O)c1nc(Cc2ccc(Cl)cc2)no1
– | > 500 | > 500 | – | CC(=O)N[C@@H](Cc1ccc(OP(=O)(O)O)cc1)C(=O)N[C@@H](CC(N)=O)c1nc(Cc2ccc(C(F)(F)F)cc2)no1
– | 50 | 464 | – | CC(=O)N[C@@H](Cc1ccc(OP(=O)(O)O)cc1)C(=O)N[C@@H](C)c1nc(Cc2ccc(I)c(Cl)c2)no1
– | 99 | > 500 | 479 | CC(=O)N[C@@H](Cc1ccc(OP(=O)(O)O)cc1)C(=O)N[C@@H](CO)c1nc(Cc2ccc3ccccc3c2)no1
– | 259 | > 500 | – | CC(=O)N[C@@H](Cc1ccc(OP(=O)(O)O)cc1)C(=O)N[C@@H](CCC(N)=O)c1nc(Cc2cccc(Cl)c2)no1
– | 66 | > 500 | – | CC(=O)N[C@@H](Cc1ccc(OP(=O)(O)O)cc1)C(=O)N[C@@H](C)c1nc(Cc2ccc(Cl)cc2)no1
– | 210 | > 500 | > 500 | CC(=O)N[C@@H](Cc1ccc(OP(=O)(O)O)cc1)C(=O)N[C@@H](C)c1nc(Cc2ccc(C(F)(F)F)cc2)no1
– | 18 | 472 | – | CC(=O)N[C@@H](Cc1ccc(OP(=O)(O)O)cc1)C(=O)N[C@@H](C)c1nc(Cc2ccc(I)cc2)no1
– | 200 | > 500 | – | CC(=O)N[C@@H](Cc1ccc(OP(=O)(O)O)cc1)C(=O)N[C@@H](C)c1nc(Cc2ccc(F)cc2)no1
– | 68 | > 500 | – | CC(=O)N[C@@H](Cc1ccc(OP(=O)(O)O)cc1)C(=O)N[C@@H](C)c1nc(Cc2cccc(Cl)c2)no1
– | 37 | 452 | – | CC(=O)N[C@@H](Cc1ccc(OP(=O)(O)O)cc1)C(=O)N[C@@H](CO)c1nc(Cc2ccc(I)cc2)no1
– | 65 | > 500 | – | CC(=O)N[C@@H](Cc1ccc(OP(=O)(O)O)cc1)C(=O)N[C@@H](C)c1nc(Cc2ccc(C)cc2)no1
– | 40 | > 500 | – | CC(=O)N[C@@H](Cc1ccc(OP(=O)(O)O)cc1)C(=O)N[C@@H](C)c1nc(Cc2ccc(I)c(Br)c2)no1
– | 282 | > 500 | > 500 | CC(=O)N[C@@H](Cc1ccc(OP(=O)(O)O)cc1)C(=O)N[C@@H](CO)c1nc(Cc2ccc(C(F)(F)F)cc2)no1

Further lines, the compound ahead of its results:

SMILES | IC50 [1] [µM] | IC50 [2] [µM] | IC50 [3] [µM] | IC50 [4] [µM]
CC(=O)N[C@@H](Cc1ccc(OP(=O)(O)O)cc1)C(=O)NCCc1nc(Cc2ccc(C(F)(F)F)cc2)no1 | > 500 | > 500 | > 500 | –
C[C@H](NC(=O)[C@H](Cc1ccc(OP(=O)(O)O)cc1)NC(=O)Cc1ccccc1)c1nc(Cc2ccc(C(F)(F)F)cc2)no1 | – | 123 | > 500 | –
CC(=O)N[C@@H](Cc1ccc(OP(=O)(O)O)cc1)C(=O)N[C@@H](CCc1ccccc1)c1nc(Cc2ccc(C(F)(F)F)cc2)no1 | – | 95 | 323 | > 500
CC(=O)N[C@@H](CC(N)=O)C(=O)N[C@@H](CCC(N)=O)C(=O)N[C@@H](CC(C)C)C(=O)N[C@@H](Cc1ccc(OP(=O)(O)O)cc1)C(=O)N[C@@H](CC(N)=O)C(=O)N[C@@H](CCC(=O)O)C(=O)N[C@@H](CC(C)C)C(=O)N[C@@H](CC(N)=O)C(=O)N[C@@H](CC(C)C)C(=O)NCC(=O)N[C@@H](CCCN=C(N)N)C(=O)N[C@@H](CCCN=C(N)N)C(=O)N[C@@H](CCC(=O)O)C(=O)N[C@@H](CCC(=O)O)C(=O)N[C@@H](Cc1ccc(OP(=O)(O)O)cc1)C(=O)N[C@@H](CC(=O)O)C(=O)N[C@H](C(=O)N[C@@H](CC(C)C)C(=O)N[C@@H](CC(=O)O)C(N)=O)C(C)C | – | 20 | – | –
COc1ccc(CC(=O)N[C@@H](Cc2ccc(OP(=O)(O)O)cc2)C(=O)N[C@@H](C)c2nc(Cc3ccc(C(F)(F)F)cc3)no2)cc1 | – | 87 | > 500 | –
CC(=O)N[C@@H](Cc1ccc(OP(=O)(O)O)cc1)C(=O)N[C@@H](C)c1nc(Cc2ccc3ccccc3c2)no1 | – | 64 | > 500 | > 500
CC(=O)N[C@@H](Cc1ccc(OP(=O)(O)O)cc1)C(=O)NC(C)(C)c1nc(Cc2ccc(C(F)(F)F)cc2)no1 | 228 | 489 | > 500 | –
C[C@H](NC(=O)[C@H](Cc1ccc(OP(=O)(O)O)cc1)NC(=O)Cc1cccs1)c1nc(Cc2ccc(C(F)(F)F)cc2)no1 | – | 143 | > 500 | –
CC(=O)N[C@@H](Cc1ccc(OP(=O)(O)O)cc1)C(=O)N[C@@H](CCc1ccccc1)c1nc(Cc2ccc3ccccc3c2)no1 | – | 78 | 288 | > 500
C[C@H](NC(=O)[C@H](Cc1ccc(OP(=O)(O)O)cc1)NC(=O)Cc1ccc(F)c(F)c1)c1nc(Cc2ccc(C(F)(F)F)cc2)no1 | – | 130 | 397 | –
C[C@H](NC(=O)[C@H](Cc1ccc(OP(=O)(O)O)cc1)NC(=O)Cc1c[nH]c2ccccc12)c1nc(Cc2ccc(C(F)(F)F)cc2)no1 | – | 62 | 433 | –
O=C(Cc1ccccc1)N[C@@H](Cc1ccc(OP(=O)(O)O)cc1)C(=O)N[C@@H](CO)c1nc(Cc2ccc3ccccc3c2)no1 | – | 68 | > 500 | 368
CC(=O)N[C@@H](Cc1ccc(OP(=O)(O)O)cc1)C(=O)N[C@@H](CCC(N)=O)c1nc(Cc2cccc3ccccc23)no1 | – | 135 | > 500 | –
CC(=O)N[C@@H](Cc1ccc(OP(=O)(O)O)cc1)C(=O)N[C@@H](C)c1nc(Cc2ccc(Cl)c(Br)c2)no1 | – | 45 | > 500 | –
CC(=O)N[C@@H](Cc1ccc(OP(=O)(O)O)cc1)C(=O)N[C@@H](C)c1nc(Cc2cccc(C(F)(F)F)c2)no1 | – | 115 | > 500 | –
C[C@H](NC(=O)[C@H](Cc1ccc(OP(=O)(O)O)cc1)NC(=O)Cc1ccc2ccccc2c1)c1nc(Cc2ccc(C(F)(F)F)cc2)no1 | – | 49 | 302 | –
CC(=O)N[C@@H](Cc1ccc(OP(=O)(O)O)cc1)C(=O)N[C@@H](CCC(N)=O)c1nc(Cc2ccc3ccccc3c2)no1 | – | 274 | > 500 | 327
O=C(Cc1ccccc1)N[C@@H](Cc1ccc(OP(=O)(O)O)cc1)C(=O)N[C@@H](CO)c1nc(Cc2ccc(C(F)(F)F)cc2)no1 | – | 161 | 318 | > 500
CC(=O)N[C@@H](Cc1ccc(OP(=O)(O)O)cc1)C(=O)N[C@@H](C)c1nc(Cc2ccc(Br)c(Br)c2)no1 | – | 39 | > 500 | –
CC(=O)N[C@@H](Cc1ccc(OP(=O)(O)O)cc1)C(=O)N[C@@H](C)c1nc(Cc2ccc(Cl)c(Cl)c2)no1 | – | 72 | > 500 | > 500
CC(=O)N[C@@H](Cc1ccc(OP(=O)(O)O)cc1)C(=O)N[C@@H](CCc1ccccc1)c1nc(Cc2ccc(Cl)c(Cl)c2)no1 | – | 60 | 250 | 340
CC(=O)N[C@@H](Cc1ccc(OP(=O)(O)O)cc1)C(=O)N[C@@H](Cc1c[nH]c2ccccc12)c1nc(Cc2ccc(C(F)(F)F)cc2)no1 | – | 92 | > 500 | –
CC(=O)N[C@@H](Cc1ccc(OP(=O)(O)O)cc1)C(=O)N[C@@H](CCC(N)=O)c1nc(Cc2ccc(Cl)c(Cl)c2)no1 | – | 206 | > 500 | 441
O=C(Cc1ccccc1)N[C@@H](Cc1ccc(OP(=O)(O)O)cc1)C(=O)N[C@@H](CO)c1nc(Cc2ccc(Cl)c(Cl)c2)no1 | – | 35 | > 500 | 263
